Bioassay records as filed in PubChem BioAssay.
NR2E3 ag-1: NR2E3 (human) agonism | AID 2300 | 320,000 compounds, 0.12% hits | GST-NR2E3/biotin-RetCOR TR-FRET, 1536-well | inhibition of corepressor binding, % at 4.78 µM | Q9Y5X4;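 active = percent inhibition above the cutoff of mean plus 3 SD of all tested compounds, set per screening campaign, cut at about 20% in these data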
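System: GST-tagged NR2E3 plus biotinylated RetCOR corepressor; Buffer or medium: pH 7.5 Tris-based buffer; Probe or stimulus: RetCOR corepressor, biotinylated, 7 nM; Doses: compound at 4.8 µM, single dose; Schedule: 5 h incubation at 4 °C; Technique: time-resolved FRET; Evaluation: percent inhibition of TR-FRET ratio; Replication: one well per compound, singlicate testing.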
PKA-R1A activ: PKA-R1A complex activation; P00514+P68181; activation, % at 11.4 µM; PKA-R1A dissociation, Cy5-IP20 fluorescence polarization; scaled: DMSO 0%, 113 µM cGMP 100%; 340,000 compounds, 0.083% hits;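 active = percent activation above the mean of all tested compounds plus 3 SD, cut at about 19% in these data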;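 note: higher means more PKAc released from R1A so a rise in polarization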
NR2E3 ag-2: agonists of human NR2E3 nuclear receptor | Q9Y5X4 | CHO-S Gal4-NCOR/VP16-NR2E3 two-hybrid, luciferase | inhibition of corepressor binding, % at 3.98 µM | 360,000 compounds, 0.35% hits | AID 602229;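 active = inhibition above the mean of all tested compounds plus 3 SD, cut at about 70% in these data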;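 note: higher means lower luciferase signal from less NR2E3 corepressor binding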
PG9 Ab binder: PG9 antibody binding by small molecule. TR-FRET gp120-PG9 antibody binding. 360,000 compounds, 0.43% hits. inhibition, % at 6.7 µM; in the data active = inhibition above about 8.5%
PKA-R2B act: activators of human PKA-R2B complex; AID 504700; 340,000 compounds, 0.079% hits; PKA-R2B holoenzyme dissociation, Cy5-IP20 fluorescence polarization; R2B truncated from residue 108, S112A mutant; 0% DMSO only, 100% 113 µM cGMP; P22694+P31323; activation, % at 11.4 µM;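 active = activation above a cutoff set at the mean over all compounds plus 3 SD, cut at about 18% in these data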;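 note: higher means more holoenzyme dissociation and a rise in polarization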
NR1D1 modulator: modulators of human Rev-erb alpha DNA binding | P20393 | 370,000 compounds, 0.79% hits | activity, % at 10 µM | Rev-erbα–FITC-DNA binding, fluorescence polarization, 90 min;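 active = activity above about 14%, limit read from the data; passing the limit was not always enough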
Target sequence (P20393 whole entry, looked up): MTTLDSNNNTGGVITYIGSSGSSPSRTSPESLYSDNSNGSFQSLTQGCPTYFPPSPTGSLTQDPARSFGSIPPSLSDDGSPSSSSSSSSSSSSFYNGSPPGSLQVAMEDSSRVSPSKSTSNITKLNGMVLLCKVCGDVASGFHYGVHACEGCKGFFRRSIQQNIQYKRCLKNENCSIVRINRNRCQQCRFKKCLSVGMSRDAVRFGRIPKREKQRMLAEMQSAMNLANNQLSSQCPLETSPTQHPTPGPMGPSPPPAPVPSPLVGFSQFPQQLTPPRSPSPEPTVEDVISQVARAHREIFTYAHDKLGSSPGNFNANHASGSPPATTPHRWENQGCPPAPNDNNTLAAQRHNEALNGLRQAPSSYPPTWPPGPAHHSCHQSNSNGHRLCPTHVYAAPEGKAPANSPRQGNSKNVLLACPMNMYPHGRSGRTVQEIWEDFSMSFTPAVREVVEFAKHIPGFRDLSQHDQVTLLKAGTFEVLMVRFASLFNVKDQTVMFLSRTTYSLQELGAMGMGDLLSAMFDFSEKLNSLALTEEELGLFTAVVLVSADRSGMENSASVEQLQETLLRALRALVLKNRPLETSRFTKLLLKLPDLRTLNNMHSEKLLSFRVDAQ
Rev-erbA confirm: Rev-erb alpha (human) modulation, hit confirmation | Rev-erb alpha FITC-DNA binding, fluorescence polarization, 90 min | AID 1259319 | activation, % at 25 µM | 3,000 compounds, 61% hits | shares compounds with NR1D1 modulator;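 active = activation at or above a set limit, or at least 3 SD above the negative control mean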
RORg DNA counter: affects RORgamma DNA binding in a Rev-erb alpha counter-screen | shares compounds with NR1D1 modulator | IC50, µM | AID 1259320 | 910 compounds, 8% hits | purified RORgamma protein-FITC-DNA binding, fluorescence polarization;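 active = Compounds whose fitted half-maximal concentration for disrupting protein-DNA binding is below 10 micromolar; the record names Rev-erb in its text, so the target is in doubt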
Hits are given with their value; - = inactive; . = not tested or not shown. Hits are enriched below; roughly 1.6% of the tested compounds scored in any of these assays.

SMILES	NR2E3 ag-1	PKA-R1A activ	NR2E3 ag-2	PG9 Ab binder	PKA-R2B act	NR1D1 modulator	Rev-erbA confirm	others
Cc1cc(NC(=O)CSc2ncnc3ccccc23)no1	-	-	-	-	-	-	.
Cc1ccc(C(c2sc3nc(C)nn3c2O)N2CCN(CCO)CC2)cc1 (configuration not stated)	-	-	-	-	-	17	-
C[C@H]1COc2cc(Br)ccc2S(=O)(=O)N1Cc1cn(Cc2ccc(Br)cc2)nn1	.	.	.	.	.	-	.
CC(C)CC1NC(=O)c2cc3ccccc3cc2-n2c1nc1ccc(Cl)cc1c2=O (configuration not stated)	.	-	-	-	-	16	-
C=CCN=C1NC(CCc2ccccc2)C(C(=O)OC)=C(C)N1C (configuration not stated)	.	.	.	-	.	-	.
N#Cc1ccc(-c2cccnc2)nc1SCC(=O)Nc1sc2c(c1C#N)CCC2	-	-	-	.	-	-	.
Cc1n[nH]c(=S)n(NC(=O)CC(=O)Nn2c(=S)[nH]nc(C)c2=O)c1=O	-	-	-	-	-	16	-
Cc1c(C)c2ccc(OCC(=O)Nc3ccc(S(N)(=O)=O)cc3)c(C)c2oc1=O	-	-	-	-	-	25	-
CN(Cc1ccco1)C(=O)CN1C(=O)C2(OCCCO2)c2ccccc21	.	.	.	.	.	-	.
COC(=O)Cc1c(C)c2ccc(OC3CCCCC3=O)cc2oc1=O (configuration not stated)	.	-	-	-	-	-	.
CN1/C(=C\C=C2/SC(=S)N(CC(=O)O)C2=O)C(C)(C)c2ccccc21	-	-	-	-	-	-	.
CCCN1C(=O)/C(=C/C=C2\N(CC)c3ccccc3C2(C)C)SC1=S	-	-	-	-	-	47	43
CN(C)c1ccc(N=Nc2ccccc2C(=O)OCC(=O)NCC2CCCCC2)cc1	-	-	-	-	-	29	36	RORg DNA counter=-
Cc1nn(C)c(C)c1NC(=O)CSc1nc(Cc2ccccc2)nc2c1cnn2-c1ccccc1	-	-	-	-	-	181	76
CCOC(=O)CNC(=O)CSc1nnc(-c2ccccc2)n1CC	.	.	.	.	.	-	.
Cc1c(C(=O)N2CCN(Cc3ccc4c(c3)OCO4)CC2)sc2ncnc(N3CCN(c4ccccc4F)CC3)c12	-	-	-	-	-	22	18
Cc1nc2ncc(Br)cc2[nH]1	-	-	-	-	-	-	.
CNc1ccccc1/C(O)=C(\C#N)C(=O)NCc1cccc2ccccc12	.	.	.	.	.	41.9	25.8
O=C(O)Cn1cnc2c(OCc3ccccc3)ncnc21	.	-	-	-	-	-	.
CC(C)(C)c1nc(SCC(=O)Nc2ccc3c(c2)OCCO3)c2ccccc2n1	-	-	-	-	-	73	35	RORg DNA counter=3
Cc1nn(-c2ccc(F)cc2)c2c1cc(C#N)c1nc3ccccc3n12	-	-	-	-	-	60	39
Cc1cc(OC(C)C(=O)NCc2cccnc2)c2c(C)c(Cc3ccccc3)c(=O)oc2c1 (configuration not stated)	-	-	-	-	-	107	104	RORg DNA counter=-
CC(C)(C)S(=O)(=O)/C(C#N)=C/c1cccn1S(=O)(=O)c1ccccc1	.	.	-	-	.	17	11
COc1ccc2cc(C3CC(c4cccs4)=NN3C(C)=O)c(Cl)nc2c1 (configuration not stated)	-	-	-	-	-	41	32	RORg DNA counter=-
CCCCN1C(=O)/C(=C/C=C2/CC(C)(C)CN2C)SC1=S	-	-	-	-	-	84	95	RORg DNA counter=9.8
CCC(C)NC(=O)C1CCN(S(=O)(=O)c2ccc3[nH]c(=O)oc3c2)CC1 (configuration not stated)	.	.	.	.	.	-	.
